Results from ChEMBL document CHEMBL1150360, “Design, synthesis, and QSAR studies of novel lysine derives as amino-peptidase N/CD13 inhibitors” (Bioorg Med Chem, 2008).

Columns and labels:
[1] = target: 72 kDa type IV collagenase (Homo sapiens, UniProt P08253); assay: Inhibition of MMP2
Summary of the method: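 Gelatinase A enzyme, synthetic substrate and inhibitor dissolved together in 50 mmol/L sodium borate, pH 8.5, and incubated 30 min at 37 °C. 0.03% TNBS then added and incubated a further 20 min. Absorbance read at 450 nm.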

[2] = Inhibition of aminopeptidase N
Summary of the method: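 Porcine kidney microsomal aminopeptidase, 4 µg/mL final, preincubated 30 min at room temperature with inhibitor. Inhibitor solutions made in assay buffer and adjusted to pH 7.5. Substrate L-Leu-p-nitroanilide in 50 mM PBS, pH 7.2, at 37 °C; hydrolysis followed as absorbance change at 405 nm. IC50 determined.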

Sequence of 72 kDa type IV collagenase (P08253 whole entry): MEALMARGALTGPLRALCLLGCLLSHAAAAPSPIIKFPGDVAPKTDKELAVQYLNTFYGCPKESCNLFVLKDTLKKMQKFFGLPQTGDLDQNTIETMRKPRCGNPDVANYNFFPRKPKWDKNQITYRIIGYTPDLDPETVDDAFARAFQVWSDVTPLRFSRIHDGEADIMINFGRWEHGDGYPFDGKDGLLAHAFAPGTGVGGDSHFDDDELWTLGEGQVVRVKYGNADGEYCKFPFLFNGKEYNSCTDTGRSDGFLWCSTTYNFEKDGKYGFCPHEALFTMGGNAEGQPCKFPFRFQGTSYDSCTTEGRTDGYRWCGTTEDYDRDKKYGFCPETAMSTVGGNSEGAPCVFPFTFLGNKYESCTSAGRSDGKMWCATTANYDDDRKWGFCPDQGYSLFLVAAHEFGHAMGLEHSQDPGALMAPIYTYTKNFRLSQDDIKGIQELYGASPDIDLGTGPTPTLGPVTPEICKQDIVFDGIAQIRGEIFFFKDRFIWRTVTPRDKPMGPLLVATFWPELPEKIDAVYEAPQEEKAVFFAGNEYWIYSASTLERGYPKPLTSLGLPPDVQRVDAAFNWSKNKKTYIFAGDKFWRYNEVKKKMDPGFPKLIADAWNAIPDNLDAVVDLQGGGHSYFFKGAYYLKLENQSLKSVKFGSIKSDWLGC

Row | IC50 [1] [µM] | IC50 [2] [µM] | pIC50 [2] | SMILES
1 | 3.14 | 167 | 3.78 | O=C(NCCCC[C@H](NC(=O)c1cccnc1)C(=O)O)OCc1ccccc1
2 | 8.76 | 292 | 3.54 | O=C(NCCCC[C@H](NC(=O)c1ccncc1)C(=O)O)OCc1ccccc1
3 | 2.93 | 197 | 3.7 | O=C(NCCCC[C@H](NC(=O)c1cnccn1)C(=O)O)OCc1ccccc1
4 | 170 | 13.2 | 4.88 | O=C(NCCCC[C@H](NC(=O)c1ccc(Cl)cc1Cl)C(=O)NO)OCc1ccccc1
5 | 8.08 | 159 | 3.8 | O=C(NCCCC[C@H](NC(=O)c1ccco1)C(=O)NO)OCc1ccccc1
6 | 12.6 | 159 | 3.8 | O=C(NCCCC[C@H](NC(=O)c1cccs1)C(=O)NO)OCc1ccccc1
7 | 11.7 | 95.8 | 4.02 | O=C(NCCCC[C@H](NC(=O)c1cccc([N+](=O)[O-])c1)C(=O)NO)OCc1ccccc1
8 | 25.5 | 91.2 | 4.04 | O=C(NCCCC[C@H](NC(=O)c1ccncc1)C(=O)NO)OCc1ccccc1
9 | 14.3 | 97 | 4.01 | O=C(NCCCC[C@H](NC(=O)c1cnccn1)C(=O)NO)OCc1ccccc1
10 | 9.94 | 112 | 3.95 | O=C(NCCCC[C@H](NC(=O)c1ccc(Br)cc1)C(=O)NO)OCc1ccccc1
11 | 8 | 94.3 | 4.03 | O=C(NCCCC[C@H](NC(=O)c1cccnc1)C(=O)NO)OCc1ccccc1
12 | 32 | 108 | 3.97 | O=C(NCCCC[C@H](NC(=O)c1ccc([N+](=O)[O-])cc1)C(=O)NO)OCc1ccccc1

Second part, the molecule before the results:

Row | SMILES | IC50 [1] [µM] | IC50 [2] [µM] | pIC50 [2]
13 | O=C(NCCCC[C@H](NC(=O)c1cccs1)C(=O)O)OCc1ccccc1 | 12.7 | 1250 | 2.9
14 | O=C(NCCCC[C@H](NC(=O)c1ccc(Cl)cc1Cl)C(=O)O)OCc1ccccc1 | 17.8 | 127 | 3.9
15 | O=C(/C=C/c1ccccc1)N[C@@H](CCCCNC(=O)OCc1ccccc1)C(=O)O | 50.5 | 215 | 3.67
16 | O=C(NCCCC[C@H](NC(=O)c1ccc([N+](=O)[O-])cc1)C(=O)O)OCc1ccccc1 | 19.2 | 202 | 3.69
17 | O=C(NCCCC[C@H](NC(=O)c1ccco1)C(=O)O)OCc1ccccc1 | 8.49 | 1120 | 2.95
18 | O=C(NCCCC[C@H](NC(=O)c1cccc([N+](=O)[O-])c1)C(=O)O)OCc1ccccc1 | 7.48 | 111 | 3.96
19 | O=C(/C=C/c1ccccc1)N[C@@H](CCCCNC(=O)OCc1ccccc1)C(=O)NO | 3.54 | 570 | 3.24
20 | O=C(NCCCC[C@H](NC(=O)c1ccc(Br)cc1)C(=O)O)OCc1ccccc1 | 13.1 | 188 | 3.73
21 | CC(C)C[C@H](NC(=O)[C@@H](O)[C@H](N)Cc1ccccc1)C(=O)O [UBENIMEX] | 22 | 15.5 | –
